Assay results taken from ChEMBL document CHEMBL1125737, “Synthesis and anti-HIV activities of low molecular weight aurintricarboxylic acid fragments and related compounds” (J Med Chem, 1991).
Converted amounts (≈) assume the structure as drawn.

How the values were obtained:
[1] = tested on: Human immunodeficiency virus 1; experiment: Inhibitory concentration for cytopathicity of HIV-1 (HTLV-IIIB) in CEM cells; type: functional, organism-based; settings: Human immunodeficiency virus 1, CCRF-CEM
Summary of the method: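 HIV-1 (HTLV-IIIB)-infected CEM cells were treated with the compounds. Cell viability was determined by a tetrazolium (XTT) assay. The 50% inhibitory concentration for cytopathicity is the mean of at least three experiments.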

[2] = tested on: Human immunodeficiency virus 1; experiment: Inhibitory concentration for cytopathicity of HIV-1 (HTLV-IIIB) in MT-4 cells; type: functional, organism-based; settings: Human immunodeficiency virus 1, MT4
[3] = tested on: Human immunodeficiency virus 2; experiment: Inhibitory concentration for cytopathicity of HIV-2 (LAV-2ROD) in MT-4 cells; type: functional, organism-based; settings: Human immunodeficiency virus 2, MT4
[4] = 50% cytotoxic concentrations for mock-infected MT-4 cells.; type: cell-based, MT4; settings: human
Summary of the method: (§1)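 Mock-infected MT-4 cells were exposed to the compounds. Viability was read by a tetrazolium (MTT) colorimetric method in 96-well microtrays. The value is the concentration that is 50% cytotoxic, given as the mean of at least three experiments.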

[5] = 50% cytotoxic concentrations for mock-infected MT-4 cells; type: cell-based, MT4; settings: human; summary of the method: as §1
HuT78 [6] = experiment: Inhibitory concentration that reduced the number of gaint cells by 50% between HIV-1 infected HUT-78 cells and uninfected MOLT-4 cells; type: functional, cell-based; settings: Homo sapiens
Summary of the method: (§2)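 MOLT-4 cells were cocultured with an equal number of HUT-78/HTLV-IIIB or HUT-78/LAV-2ROD cells at various compound concentrations for 24 h. Giant cells were counted microscopically and analysed by laser flow cytometry. The value is the concentration reducing giant cell number by 50%, as the mean of at least three experiments.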

HuT78 [7] = experiment: Inhibitory concentration that reduced the number of gaint cells by 50% between HIV-2 infected HUT-78 cells and uninfected MOLT-4 cells; type: functional, cell-based; settings: Homo sapiens; summary of the method: as §2
HuT78 [8] = experiment: Inhibitory concentration that reduced the number of gaint cells by 50% between HIV-1 infected HUT-78 cells and uninfected MOLT-4 cells.; type: functional, cell-based; settings: Homo sapiens; summary of the method: as §2
HuT78 [9] = experiment: Inhibitory concentration that reduced the number of gaint cells by 50% between HIV-2 infected HUT-78 cells and uninfected MOLT-4 cells.; type: functional, cell-based; settings: Homo sapiens; summary of the method: as §2

SMILES	IC50 [1]	IC50 [2]	IC50 [3]	CC50 [4]	CC50 [5]	IC50 (HuT78 [6])	IC50 (HuT78 [7])	IC50 (HuT78 [8])	IC50 (HuT78 [9])
O=C(O)c1cc(Cc2cc(Cl)c(O)c(C(=O)O)c2)cc(Cl)c1O	117 µg/mL (≈ 328 µM)	> 100 µg/mL	> 100 µg/mL	> 100 µg/mL					
O=C(O)c1cc(Cc2ccc(O)c(C(=O)O)c2)ccc1O	> 276 µg/mL	> 100 µg/mL	> 100 µg/mL	> 100 µg/mL					
CC1=C/C(=C(/c2cc(C)c(O)c(C(=O)[O-])c2)c2c(Cl)ccc(S(=O)(=O)[O-])c2Cl)C=C(C(=O)[O-])C1=O.[Na+].[Na+].[Na+] [CHROME AZUROL S]	50.2 µg/mL								
O=C(O)c1cc(Br)cc(Cc2cc(Br)cc(C(=O)O)c2O)c1O	72.1 µg/mL (≈ 162 µM)	> 100 µg/mL	> 100 µg/mL	> 100 µg/mL					
Cc1cc(C(O)(c2cc(C)c(O)c(C(=O)O)c2)c2cc(C)c(O)c(C(=O)O)c2)cc(C(=O)O)c1O	> 205 µg/mL	> 100 µg/mL	> 100 µg/mL		> 100 µg/mL				
O=S(=O)([O-])c1cc(Cl)cc(Cc2cc(Cl)cc(S(=O)(=O)[O-])c2O)c1O.[Na+].[Na+]	123 µg/mL	> 100 µg/mL	> 100 µg/mL		> 100 µg/mL	> 100 µg/mL	> 100 µg/mL		
O=C(O)c1cc(Cc2cc(Br)c(O)c(C(=O)O)c2)cc(Br)c1O		> 100 µg/mL	> 100 µg/mL	> 100 µg/mL					
O=C(O)c1cc(C(c2ccc(O)c(C(=O)O)c2)c2ccc(O)c(C(=O)O)c2)ccc1O	32.5 µg/mL (≈ 76.6 µM)	> 100 µg/mL	13 µg/mL (≈ 30.6 µM)		256 µg/mL (≈ 603 µM)	> 100 µg/mL	15 µg/mL (≈ 35.3 µM)		
O=C(O)c1cc(Cc2cc(C(=O)O)c(O)c3ccccc23)c2ccccc2c1O	20 µg/mL (≈ 51.5 µM)	75 µg/mL (≈ 193 µM)	79 µg/mL (≈ 203 µM)	73 µg/mL (≈ 188 µM)				> 20 µg/mL	> 20 µg/mL
Cc1cc(C(c2cc(C)c(O)c(C(=O)O)c2)c2cc(C)c(O)c(C(=O)O)c2)cc(C(=O)O)c1O	> 186 µg/mL	80 µg/mL (≈ 172 µM)	67 µg/mL (≈ 144 µM)		82 µg/mL (≈ 176 µM)	> 20 µg/mL	> 20 µg/mL		
COC(=O)c1cc(C(c2cc(C)c(O)c(C(=O)OC)c2)c2cc(C)c(O)c(C(=O)OC)c2)cc(C)c1O		> 100 µg/mL	> 100 µg/mL		> 100 µg/mL				
COC(=O)c1cc(C(O)(c2ccc(O)c(C(=O)OC)c2)c2ccc(O)c(C(=O)OC)c2)ccc1O	> 78 µg/mL	> 100 µg/mL	> 100 µg/mL		66 µg/mL (≈ 137 µM)	> 100 µg/mL	> 100 µg/mL		
Cc1cc(Cc2cc(C)c(O)c(C(=O)O)c2)cc(C(=O)O)c1O	55.5 µg/mL (≈ 175 µM)	> 100 µg/mL	> 100 µg/mL		> 100 µg/mL				
O=C(O)c1cccc(Cc2cccc(C(=O)O)c2O)c1O	> 125 µg/mL	> 100 µg/mL	> 100 µg/mL	> 100 µg/mL					
O=C(O)C1=CC(=C(c2ccc(O)c(C(=O)O)c2)c2ccc(O)c(C(=O)O)c2)C=CC1=O [AURINTRICARBOXYLIC ACID]	2.1 µg/mL (≈ 4.97 µM)	1.1 µg/mL (≈ 2.6 µM)	0.85 µg/mL (≈ 2.01 µM)		280 µg/mL (≈ 663 µM)		4 µg/mL (≈ 9.47 µM)		
O=C(O)c1cc(C(O)(c2ccc(O)c(C(=O)O)c2)c2ccc(O)c(C(=O)O)c2)ccc1O	50.4 µg/mL (≈ 114 µM)	> 100 µg/mL	15 µg/mL (≈ 34.1 µM)		248 µg/mL (≈ 563 µM)	> 100 µg/mL	15 µg/mL (≈ 34.1 µM)		
COC(=O)c1cc(C(c2ccc(O)c(C(=O)OC)c2)c2ccc(O)c(C(=O)OC)c2)ccc1O	> 78 µg/mL	> 100 µg/mL	> 100 µg/mL		52 µg/mL (≈ 111 µM)	> 100 µg/mL	> 100 µg/mL		
